Drawing on ChEMBL document CHEMBL2331551, “TOPS-MODE model of multiplexing neuroprotective effects of drugs and experimental-theoretic study of new 1,3-rasagiline derivatives potentially useful in neurodegenerative diseases” (2013), this text covers Activity for eight compounds.

The structures appear in SMILES notation.

Type in all cases: functional, Neuron
Test [1] in a line: Neuroprotection in Sprague-Dawley rat embryonic motor cortex neurons assessed as protection against 100 uM glutamate-induced excitotoxicity at 5 uM by MTT method. Put shortly: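 Primary cultures of motor cortex neurons from 19-day Sprague-Dawley rat embryos, challenged with glutamate as neurotoxic agent alongside the compound. Cell viability read by MTT reduction, taken as mitochondrial integrity and functional activity, reflecting the number of viable cells. Neuroprotection (NP) reported in %, as mean ± SEM from at least three independent experiments.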

Test [2] can be described thus: Neuroprotection in Sprague-Dawley rat embryonic motor cortex neurons assessed as protection against 100 uM H2O2-induced neuronal death at 5 uM by MTT method. Put shortly:
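Primary neurons cultured from embryonic day-19 Sprague-Dawley rat motor cortex. Cells were exposed to compound in the presence of H2O2 as the neurotoxic insult. Viability was read as MTT reduction, which reflects mitochondrial integrity and function and indicates the number of viable cells. Protection is given as mean ± SEM of at least three independent experiments.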

A short description of test [3]: Neuroprotection in Sprague-Dawley rat embryonic motor cortex neurons at 5 uM by MTT method. Put shortly: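 Cultured neurons from embryonic day-19 Sprague-Dawley rat motor cortex, with compound alone and no neurotoxic agent added. Viability measured by MTT reduction, read as mitochondrial functional activity and number of cells present in culture. Neuroprotection expressed as % (NP), mean ± SEM of at least three independent experiments.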

As to `C#CCN[C@@H]1C[C@@H](O)c2ccccc21`, the Activity turned out to be 15.2% in test [1], 14.5% in test [2] and 23.4% in test [3].
Taken in the same sequence, the figures for `C#CCN[C@@H]1C[C@H](O)c2ccccc21` were 0%, 46.2% and 0%.
In the case of `C#CCN(CC#C)[C@@H]1C[C@H](O)c2ccccc21`, the Activity in test [1] is 0%; in test [2] it was 17.8%; in test [3], -5%.
For the compound `C#CCN(CC#C)[C@@H]1C[C@@H](O)c2ccccc21`, the figures for the Activity in test [1], in test [2] and in test [3] were -0.5%, 19.6% and -1%, respectively.
On to `C#CCN(CC#C)[C@@H]1C[C@H](OC(C)=O)c2ccccc21`, for which the Activity in test [1] was -1.5%; in test [2], 18.2%; in test [3] it was 0%.
On to `C#CCN(CC#C)[C@@H]1C[C@@H](OC(C)=O)c2ccccc21`, for which the Activity in test [1] is on record as -0.5%; in test [2], 12.3%; in test [3], 0%.
For `C#CCN(CC#C)[C@@H]1C[C@H](OC(=O)c2ccccc2)c2ccccc21`, the Activity in test [1] is 1.6%; in test [2] it was 16.4%; in test [3], -5.1%.
`C#CCN(CC#C)[C@@H]1C[C@@H](OC(=O)c2ccccc2)c2ccccc21`: the Activity is listed as -1.3% in test [1], -5.8% in test [2] and 6.9% in test [3].
